Test results published in ChEMBL document CHEMBL2439952, “Synthesis and anti-Trypanosoma cruzi activity of naphthoquinone-containing triazoles: electrochemical studies on the effects of the quinoidal moiety” (Bioorg Med Chem, 2013).

Tests used:
Trypanosoma cruzi [1] = test: Antitrypanosomal activity against trypomastigote form of Trypanosoma cruzi Y assessed as parasite growth inhibition after 24 hrs by Neubauer cell counting method; format: functional, organism-based
[2] = Selectivity index, ratio of LC50 for mouse HMC to IC50 for trypomastigote form of Trypanosoma cruzi Y
Outline: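 Ratio of 24 h LC50 to 24 h IC50. The LC50 came from PrestoBlue on primary mouse embryo heart muscle cells. The IC50 came from Y strain bloodstream trypomastigotes taken at peak parasitaemia from infected albino mice, isolated by differential centrifugation, and held at 10^7 cells/mL in DME with 10% mouse blood. DMSO was at most 0.5%.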

[3] = Cytotoxicity against mouse HMC after 24 hrs by PrestoBlue staining-based assay; conditions: mouse HMC cells, read-out: LC50
Outline: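 Primary heart muscle cells from 18-day-old mouse embryo hearts, dissociated with trypsin and collagenase in PBS pH 7.2. Seeded at 6x10^4 cells/well in RPMI-1640 (pH 7.2), 10% FBS, 2 mM glutamine, 24 h, 37°C. Treated 24 h at 37°C in phenol-red-free supplemented medium. PrestoBlue 5 h, read at 570 and 600 nm. LC50 = concentration damaging 50% of cells versus untreated.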

Trypanosoma cruzi [4] = test: Potency index, ratio of benznidazole IC50 to compound IC50 for trypomastigote form of Trypanosoma cruzi Y; format: functional

SMILES	IC50 (Trypanosoma cruzi [1])	also measured
O=C1C(Br)=C(NCc2cn(CCN3C(=O)c4ccccc4C3=O)nn2)C(=O)c2ccccc21	> 4000 µM	
CC1(C)OC2=C(C(=O)C(=O)c3ccccc32)C1n1cc(CNC2=CC(=O)c3ccccc3C2=O)nn1 (stereo not given)	80.8 µM	Ratio LC50/IC50 [2]: < 1.5; CC50 at 24 h [3]: < 125 µM
O=C1C(Br)=C(NCc2cn(CCCN3C(=O)c4ccccc4C3=O)nn2)C(=O)c2ccccc21	> 4000 µM	
CCC(C)(O)c1cn(C2CC(C)(C)OC3=C2C(=O)c2ccccc2C3=O)nn1 (stereo not given)	> 500 µM	
CC1(C)OC2=C(C(=O)C(=O)c3ccccc32)C1n1cc(CNC2=C(Br)C(=O)c3ccccc3C2=O)nn1 (stereo not given)	6.8 µM	Ratio LC50/IC50 [2]: 9.3; CC50 at 24 h [3]: 63.1 µM; Ratio IC50 (Trypanosoma cruzi [4]): 15
O=C1C(Cl)=C(NCc2cn(CCCN3C(=O)c4ccccc4C3=O)nn2)C(=O)c2ccccc21	> 4000 µM	
O=C1C=C(NCc2cn(CCCN3C(=O)c4ccccc4C3=O)nn2)C(=O)c2ccccc21	> 4000 µM	
O=C1C(Br)=C(NCc2cn(-c3cccc([N+](=O)[O-])c3)nn2)C(=O)c2ccccc21	> 4000 µM	
O=C1C=C(NCc2cn(CCN3C(=O)c4ccccc4C3=O)nn2)C(=O)c2ccccc21	> 4000 µM	
O=C1C=C(NCc2cn(-c3cccc([N+](=O)[O-])c3)nn2)C(=O)c2ccccc21	> 4000 µM	
CC1(C)CC(n2cc(C3CCCCC3)nn2)C2=C(O1)C(=O)c1ccccc1C2=O (stereo not given)	> 2000 µM	
CC1(C)Oc2c(c3nc4ccccc4nc3c3ccccc23)C1n1cc(-c2ccccc2)nn1 (stereo not given)	> 1500 µM	
CC1(C)OC2=C(C(=O)/C(=N\O)c3ccccc32)C1n1cc(-c2ccccc2)nn1 (stereo not given)	> 3200 µM	
CCC(C)(O)c1cn(C2C3=C(OC2(C)C)C(=O)c2ccccc2C3=O)nn1 (stereo not given)	> 4000 µM	
O=C1C(Cl)=C(NCc2cn(CN3C(=O)c4ccccc4C3=O)nn2)C(=O)c2ccccc21	> 4000 µM	
CC1(C)OC2=C(C(=O)C(=O)c3ccccc32)C1n1cc(CNC2=C(Cl)C(=O)c3ccccc3C2=O)nn1 (stereo not given)	8.2 µM	Ratio LC50/IC50 [2]: 34.3; CC50 at 24 h [3]: 282 µM; Ratio IC50 (Trypanosoma cruzi [4]): 12
CCCCCCc1cn(C2C3=C(OC2(C)C)C(=O)c2ccccc2C3=O)nn1 (stereo not given)	> 2000 µM	
O=C1C(Br)=C(NCc2cn(CN3C(=O)c4ccccc4C3=O)nn2)C(=O)c2ccccc21	> 4000 µM	
CC1(C)CC(N=[N+]=[N-])C2=C(O1)C(=O)c1ccccc1C2=O (stereo not given)	318 µM	
O=C1C=C(NCc2cn(CCCCN3C(=O)c4ccccc4C3=O)nn2)C(=O)c2ccccc21	> 4000 µM	
CCCCCc1cn(C2CC(C)(C)OC3=C2C(=O)c2ccccc2C3=O)nn1 (stereo not given)	> 4000 µM	
CC1(C)OC2=C(C(=O)c3ccccc3C2=O)C1n1cc(C2CCCCC2)nn1 (stereo not given)	> 1500 µM	
O=C1C(Cl)=C(NCc2cn(CCN3C(=O)c4ccccc4C3=O)nn2)C(=O)c2ccccc21	> 4000 µM	
CC1(C)OC2=C(C(=O)C(=O)c3ccccc32)C1n1cc(-c2ccccc2)nn1 (stereo not given)	17.3 µM	
CC1(C)OC2=C(C(=O)c3ccccc3C2=O)C1n1cc(-c2ccccc2)nn1 (stereo not given)	> 4000 µM	
O=C1C=C(NCc2cn(CN3C(=O)c4ccccc4C3=O)nn2)C(=O)c2ccccc21	> 4000 µM	
CC1(C)Oc2c(c3nccnc3c3ccccc23)C1n1cc(-c2ccccc2)nn1 (stereo not given)	> 4000 µM	
